# pIC50: −log10 of the molar value. The source made the active and inactive calls. The rule behind the calls is not given here.
# Assays:
# [1] = system: SW-620; experiment: Cytotoxicity in human SW620 cells assessed as reduction in cell viability incubated for 48 hrs by MTT assay; type: functional, cell-based; details: SW-620, 48 h
# Method in brief: (§1)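 MTT viability. U251 and NCI-H1299 were grown in DMEM, the other lines in RPMI 1640, each with 10% FBS, penicillin and streptomycin, at 37 °C in 5% CO2. Cells were seeded in 96-well plates overnight and exposed to a range of concentrations. MTT (5 mg/mL) was added for 4 h, formazan was dissolved in DMSO and absorbance read at 570 nm. Three independent experiments.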
# [2] = system: A549; experiment: Induction of apoptosis in human A549 cells assessed as necrotic cells at 10 uM by annexinV-FITC and propidium iodide staining based flow cytometric analysis (reference value: 1.44%); type: functional
# [3] = system: A549; experiment: Induction of mitochondria dysfunction in human A549 cells assessed as mitochondrial membrane potential incubated for 1 hr by JC-1 dye based flow cytometry relative to 0 hrs control; type: functional
# Method in brief: (§2)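 Membrane potential. After treatment for the indicated times, ΔΨm was measured by JC-1 (5 μg/mL) staining and flow cytometry, relative to the 0 h control. Mean ± SD, n = 3.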
# [4] = system: A549; experiment: Induction of apoptosis in human A549 cells assessed as late apoptotic cells at 10 uM by annexinV-FITC and propidium iodide staining based flow cytometric analysis (reference value: 3.14%); type: functional
# [5] = system: A549; experiment: Induction of apoptosis in human A549 cells assessed as early apoptotic cells at 20 uM by annexinV-FITC and propidium iodide staining based flow cytometric analysis (reference value: 1.47%); type: functional
# [6] = system: NCI-H1299; experiment: Induction of ROS generation in human NCI-H1299 cells after 1 hr by DCFH-DA staining based flow cytometry relative to untreated control; type: functional
# Method in brief: (§3)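 ROS by flow cytometry. Cells were exposed for the indicated times, then stained with DCFH-DA (10 μM). DCF mean fluorescence intensity was compared with untreated control. Mean ± SD, n = 3.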
# [7] = system: A549; experiment: Induction of apoptosis in human A549 cells assessed as induction of PARP cleavage at 2.5 to 10 uM incubated for 24 hrs by Western blot analysis; type: functional, cell-based
# Method in brief: (§4)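 Western blot. Cells were cultured overnight in six-well plates, then exposed to various concentrations for 24 h before immunoblotting.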
# [8] = system: A549; experiment: Induction of cytoplasmic vacuolization in human A549 cells at 10 uM measured within 3 hrs by optical microscopy; type: functional, cell-based
# Method in brief: (§5)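 Morphology. A549 or NCI-H1299 cells were treated at 10 μM and vacuole formation was followed by optical microscopy at the indicated times.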
# [9] = system: NCI-H1299; experiment: Induction of cytoplasmic vacuolization in human NCI-H1299 cells at 10 uM measured within 3 hrs by optical microscopy; type: functional, cell-based; method in brief: as §5
# [10] = system: NCI-H1299; experiment: Cytotoxicity in human NCI-H1299 cells assessed as reduction in cell viability at 5 uM incubated for 24 hrs in presence of pan-caspase inhibitor Z-VAD-FMK by MTT assay; type: functional, cell-based
# [11] = system: HT-29; experiment: Cytotoxicity in human HT-29 cells assessed as reduction in cell viability incubated for 48 hrs by MTT assay; type: functional, cell-based; details: HT-29, 48 h; method in brief: as §1
# [12] = system: NCI-H1299; experiment: Induction of apoptosis in human NCI-H1299 cells assessed as early apoptotic cells at 20 uM by annexinV-FITC and propidium iodide staining based flow cytometric analysis (reference value: 1.26%); type: functional
# [13] = system: NCI-H1299; experiment: Induction of apoptosis in human NCI-H1299 cells assessed as necrotic cells at 20 uM by annexinV-FITC and propidium iodide staining based flow cytometric analysis (reference value: 3.17%); type: functional
# [14] = system: HepG2; experiment: Cytotoxicity in human HepG2 cells assessed as reduction in cell viability incubated for 48 hrs by MTT assay; type: functional, cell-based; details: HepG2, 48 h
# Method in brief: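 MTT viability. Cells were seeded in 96-well plates overnight and exposed to a range of concentrations. MTT (5 mg/mL) was added for 4 h, formazan was dissolved in DMSO and absorbance read at 570 nm. Three independent experiments.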
# [15] = system: NCI-H1299; experiment: Induction of apoptosis in human NCI-H1299 cells assessed as late apoptotic cells at 20 uM by annexinV-FITC and propidium iodide staining based flow cytometric analysis (reference value: 3.29%); type: functional
# [16] = system: NCI-H1299; experiment: Induction of ROS generation in human NCI-H1299 cells by DCFH-DA staining based flow cytometry; type: functional, cell-based; details: TDE = time-dependent effect; method in brief: as §3
# [17] = system: NCI-H1299; experiment: Induction of apoptosis in human NCI-H1299 cells assessed as early apoptotic cells at 10 uM by annexinV-FITC and propidium iodide staining based flow cytometric analysis (reference value: 1.26%); type: functional
# [18] = system: A549; experiment: Induction of ROS generation in human A549 cells by DCFH-DA staining based flow cytometry; type: functional, cell-based; details: TDE = time-dependent effect; method in brief: as §3
# [19] = system: NCI-H1299; experiment: Induction of mitochondria dysfunction in human NCI-H1299 cells assessed as mitochondrial membrane potential incubated for 1 hr by JC-1 dye based flow cytometry relative to 0 hrs control; type: functional; method in brief: as §2
# [20] = system: NCI-H1299; experiment: Induction of apoptosis in human NCI-H1299 cells assessed as late apoptotic cells at 10 uM by annexinV-FITC and propidium iodide staining based flow cytometric analysis (reference value: 3.29%); type: functional
# [21] = system: NCI-H1299; experiment: Cytotoxicity in human NCI-H1299 cells assessed as reduction in cell viability incubated for 48 hrs by MTT assay; type: functional, cell-based; details: NCI-H1299, 48 h; method in brief: as §1
# [22] = system: A549; experiment: Induction of mitochondria-derived paraptosis in human A549 cells assessed as formation of fluorescent vacuoles after 3 hrs by Mito-Tracker staining based fluorescence microscopy; type: functional, cell-based
# Method in brief: (§6)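 Live-cell imaging. Treated cells on coverslips were stained with Mito-Tracker Red (100 nM) at 37 °C for 30 min, washed three times with PBS and stained with Hoechst 33342 (10 μg/mL) for 15 min. Images were taken by confocal or fluorescence microscopy at the indicated times.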
# [23] = system: A549; experiment: Induction of apoptosis in human A549 cells assessed as late apoptotic cells at 20 uM by annexinV-FITC and propidium iodide staining based flow cytometric analysis (reference value: 3.14%); type: functional
# [24] = system: A549; experiment: Cytotoxicity in human A549 cells assessed as reduction in cell viability incubated for 48 hrs by MTT assay; type: functional, cell-based; details: A549, 48 h; method in brief: as §1
# [25] = system: A549; experiment: Induction of cytoplasmic vacuolization in human A549 cells; type: functional, cell-based
# [26] = system: NCI-H1299; experiment: Induction of mitochondria-derived paraptosis in human NCI-H1299 cells assessed as formation of fluorescent vacuoles after 3 hrs by Mito-Tracker staining based fluorescence microscopy; type: functional, cell-based; method in brief: as §6
# [27] = system: SMMC-7721; experiment: Cytotoxicity in human SMMC7721 cells assessed as reduction in cell viability incubated for 48 hrs by MTT assay; type: functional, cell-based; details: SMMC-7721, 48 h; method in brief: as §1
# [28] = system: NCI-H1299; experiment: Induction of apoptosis in human NCI-H1299 cells assessed as induction of PARP cleavage at 2.5 to 10 uM incubated for 24 hrs by Western blot analysis; type: functional, cell-based; method in brief: as §4
# [29] = system: KB; experiment: Cytotoxicity in human KB cells assessed as reduction in cell viability incubated for 48 hrs by MTT assay; type: functional, cell-based; method in brief: as §1
# [30] = system: A549; experiment: Induction of mitochondria-derived paraptosis in human A549 cells assessed as reduction in intensity of mitochondria fluorescence up to 24 hrs by Mito-Tracker staining based fluorescence microscopy; type: functional, cell-based
# Method in brief: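 Mitochondrial fluorescence. After treatment for the indicated times, cells were stained with Mito-Tracker Red (100 nM) and 10 000 cells per sample were analysed by flow cytometry. Cells with decreased red fluorescence were gated as "pale" cells.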
smiles,measurement,setting,value
COC(=O)c1c(CCc2ccccc2)cc(O)c(CC=C(C)C)c1O,pIC50,[1],5.20
same,Activity,[2],2.02%
same,Activity,[3],50%
same,Activity,[4],3.39%
same,Activity,[5],2.44%
same,fold change (FC),[6],30
same,Activity,[7],inactive
same,Activity,[8],Active
same,Activity,[9],Active
same,Activity,[10],Active
same,pIC50,[11],5.30
same,Activity,[12],1.11%
same,Activity,[13],3.49%
same,pIC50,[14],5.20
same,Activity,[15],2.95%
same,Activity,[16],Tde
same,Activity,[17],0.57%
same,Activity,[18],Tde
same,Activity,[19],25%
same,Activity,[20],3.36%
same,pIC50,[21],5.29
same,Activity,[22],Active
same,Activity,[23],4.14%
same,pIC50,[24],5.22
same,Activity,[25],Active
same,Activity,[26],Active
same,pIC50,[27],5.07
same,Activity,[28],inactive
same,pIC50,[29],5.17
same,Activity,[30],Active
